How the values were obtained:
[1] = target: T1, Neuropeptide Y receptor type 4 (Homo sapiens, UniProt P50391); assay: Intrinsic activity at human NPY Y4 receptor expressed in CHO cells co-expressing Gqi5-mtAEQ assessed as induction of calcium mobilization by aequorin luminescence assay relative to pancreatic polypeptide; format: functional, cell-based
Outline: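 Luminescence was integrated as area under the curve and normalized to the response to 1 µM PP. Data are means ± SEM of at least 3 independent experiments, each run in triplicate.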

[2] = target: T1, Neuropeptide Y receptor type 4; assay: Agonist activity at human NPY Y4 receptor expressed in HEK293 cells co-expressing CRE-Luc gene assessed as inhibition of forskolin stimulated luciferase activity after 4.5 hrs by luminescence assay; format: functional, cell-based
Outline: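 HEK293 cells stably co-transfected with a CRE-controlled firefly luciferase reporter and hY4R, tested in phenol-red-free DMEM, pH 7.4. The maximal inhibition by PP was set to 0% activity (α = 1.0). Data are means ± SEM of at least 3 experiments in triplicate.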

[3] = target: T1, Neuropeptide Y receptor type 4; assay: Intrinsic activity at human NPY Y4 receptor expressed in HEK293 cells co-expressing CRE-Luc gene assessed as inhibition of forskolin stimulated luciferase activity after 4.5 hrs by luminescence assay relative to pancreatic polypeptide; format: functional, cell-based
Outline: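 HEK293 cells stably co-transfected with a CRE-controlled firefly luciferase reporter and hY4R, tested in phenol-red-free DMEM, pH 7.4. […] The maximal inhibition by PP was set to 0% activity (α = 1.0). Data are means ± SEM of at least 3 experiments in triplicate.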

[4] = target: T1, Neuropeptide Y receptor type 4; assay: Displacement of [3H](2R,7R)-10 from human NPY Y4 receptor expressed in CHO cells co-expressing Gqi5-mtAEQ after 90 mins in presence of L-15 medium by liquid scintillation counting; format: cell-based
[5] = target: T2, Neuropeptide Y receptor type 1 (Homo sapiens) (UniProt P25929); assay: Antagonist activity at human NPY Y1 receptor expressed in human HEL cells assessed as inhibition of the pNPY-stimulated intracellular [Ca2+] mobilization by Fura-2 based luminescence spectrometry; format: functional, cell-based
T2 sequence (whole entry): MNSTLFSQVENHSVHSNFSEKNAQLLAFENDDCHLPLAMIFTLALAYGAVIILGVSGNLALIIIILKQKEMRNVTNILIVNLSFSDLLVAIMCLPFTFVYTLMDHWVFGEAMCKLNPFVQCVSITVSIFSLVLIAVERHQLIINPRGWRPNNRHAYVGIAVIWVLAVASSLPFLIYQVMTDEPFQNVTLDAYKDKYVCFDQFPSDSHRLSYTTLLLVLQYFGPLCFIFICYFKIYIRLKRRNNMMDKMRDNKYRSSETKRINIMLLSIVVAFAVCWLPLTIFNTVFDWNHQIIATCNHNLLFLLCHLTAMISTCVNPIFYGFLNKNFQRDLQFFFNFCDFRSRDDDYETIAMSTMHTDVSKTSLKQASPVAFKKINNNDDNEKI
Outline: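 Functional Y1R assay on HEL cells, which express Y1R endogenously. Intracellular Ca2+ was read with Fura-2 on a luminescence spectrometer. Antagonism is expressed as Kb.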

[6] = target: T1, Neuropeptide Y receptor type 4; assay: Displacement of [3H]18 from human NPY Y4 receptor expressed in CHO cells co-expressing Gqi5-mtAEQ after 90 mins by liquid scintillation counting; format: cell-based
[7] = target: T1, Neuropeptide Y receptor type 4; assay: Binding affinity to human NPY Y4 receptor expressed in CHO cells co-expressing Gqi5-mtAEQ after 90 mins in presence of sodium-free HEPES buffer by liquid scintillation counting; format: cell-based
[8] = target: T1, Neuropeptide Y receptor type 4; assay: Binding affinity to human NPY Y4 receptor expressed in CHO cells co-expressing Gqi5-mtAEQ after 90 mins in presence of L-15 medium by liquid scintillation counting; format: cell-based

T1 sequence (P50391 whole entry): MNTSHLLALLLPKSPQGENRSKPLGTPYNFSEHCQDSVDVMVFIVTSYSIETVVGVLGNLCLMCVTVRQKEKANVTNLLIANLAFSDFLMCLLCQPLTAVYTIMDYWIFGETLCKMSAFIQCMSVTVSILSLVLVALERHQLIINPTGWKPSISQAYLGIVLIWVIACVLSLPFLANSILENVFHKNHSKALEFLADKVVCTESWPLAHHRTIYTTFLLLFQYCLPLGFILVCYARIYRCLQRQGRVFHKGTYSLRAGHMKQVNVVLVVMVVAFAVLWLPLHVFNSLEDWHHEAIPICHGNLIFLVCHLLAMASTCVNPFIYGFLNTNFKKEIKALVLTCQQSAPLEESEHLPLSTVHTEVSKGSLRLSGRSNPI

Intrinsic activity [1]	EC50 [2] [nM]	Intrinsic activity [3]	Ki [4] [nM]	Kb [5] [nM]	Ki [6] [nM]	Kd [7] [nM]	Kd [8] [nM]	Compound
0.75	1.6	1.03	2	9.5	0.18	–	–	CC(C)C[C@H](NC(=O)[C@H](CCCNC(=N)N)NC(=O)[C@H](Cc1ccc(O)cc1)NC(=O)[C@H](N)CCCC[C@@H](N)C(=O)N[C@@H](Cc1ccc(O)cc1)C(=O)N[C@@H](CCCNC(=N)N)C(=O)N[C@@H](CC(C)C)C(=O)N[C@@H](CCCNC(=N)N)C(=O)N[C@@H](Cc1ccc(O)cc1)C(N)=O)C(=O)N[C@@H](CCCNC(=N)N)C(=O)N[C@@H](Cc1ccc(O)cc1)C(N)=O
–	–	–	–	–	–	0.67	9.8	[3H]CC([3H])C(=O)N[C@@H](CCCC[C@H](N)C(=O)N[C@@H](Cc1ccc(O)cc1)C(=O)N[C@@H](CCCNC(=N)N)C(=O)N[C@@H](CC(C)C)C(=O)N[C@@H](CCCNC(=N)N)C(=O)N[C@@H](Cc1ccc(O)cc1)C(N)=O)C(=O)N[C@@H](Cc1ccc(O)cc1)C(=O)N[C@@H](CCCNC(=N)N)C(=O)N[C@@H](CC(C)C)C(=O)N[C@@H](CCCNC(=N)N)C(=O)N[C@@H](Cc1ccc(O)cc1)C(N)=O (stereo partly drawn)
